Data from ChEMBL document CHEMBL2380239, “Novel ROS-activated agents utilize a tethered amine to selectively target acute myeloid leukemia” (Bioorg Med Chem Lett, 2013).

Key:
HeLa = experiment: Cytotoxicity against human HeLa cells after 48 hrs by MTT assay; format: functional, cell-based
[1] = Therapeutic index, ratio of IC50 for human CD34-positive blood stem/progenitor cells to IC50 for human MA9.3 cells; conditions: CD34-positive blood stem/progenitor cells versus MA9.3 cells, read-out: Ratio IC50
How it was run: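 Cytotoxicity was measured in parallel on non-cancerous human CD34+ blood stem/progenitor cells (UCB) and on the MA9.3 AML line, which was made by introducing the MLL-AF9 oncogene into human CD34+ cells. The index is IC50 in CD34+ cells divided by IC50 in MA9.3, reported as mean ± error.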

[2] = Cytotoxicity against human MA9.3 cells after 48 hrs by MTT assay; format: functional, cell-based
How it was run: (§1)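 Non-transformed human CD34+ blood stem/progenitor cells from umbilical cord blood were run alongside MA9.3, an AML line made by introducing the MLL-AF9 oncogene into human CD34+ cells. IC50 was determined on each cell type. Therapeutic index is the ratio between the MA9.3 and CD34+ IC50 values.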

[3] = Cytotoxicity against human CD34-positive blood stem/progenitor cells after 48 hrs by MTT assay; format: cell-based; how it was run: as §1

CN(CCCCOc1ccc(O)cc1)c1ccccc1
IC50 (HeLa): 12 µM

CN(CCCCCOc1ccc(O)cc1)c1ccccc1
IC50 (HeLa): 13 µM

CN(CCOc1ccc(O)cc1)Cc1ccccc1
IC50 (HeLa): 33 µM

CN(C(=O)COc1ccc(O)cc1)c1ccccc1
IC50 (HeLa): > 125 µM

CN(CCCOc1ccccc1)c1ccccc1
IC50 (HeLa): > 125 µM

CCOc1ccc(O)cc1 [1-hydroxy-4-ethoxybenzene]
IC50 (HeLa): > 125 µM

O=C(O)CCCc1ccc(N(CCCl)CCCl)cc1 [CHLORAMBUCIL]
selectivity ratio [1]: 1.3
IC50 [2]: 8.7 µM
IC50 [3]: 11 µM

Nc1ccn([C@@H]2O[C@H](CO)[C@@H](O)[C@@H]2O)c(=O)n1 [CYTARABINE]
selectivity ratio [1]: 0.6
IC50 [2]: 0.92 µM
IC50 [3]: 0.59 µM

COc1cccc2c1C(=O)c1c(O)c3c(c(O)c1C2=O)C[C@@](O)(C(=O)CO)C[C@@H]3O[C@H]1C[C@H](N)[C@H](O)[C@H](C)O1 [DOXORUBICIN]
IC50 [2]: 0.086 µM
IC50 [3]: 0.076 µM
